Values belong to the compound of their own block, whether it stands above or below them.
Assays:
Renin [1] = target: T1, Renin (Homo sapiens, UniProt P00797); experiment: Inhibition of human recombinant renin using DABCYL-gamma-Abu-Ile-His-Pro-Phe-His-Leu-Val-Ile-His-Thr-EDANS as substrate for 60 mins by fluorimetry
T1 sequence (P00797 whole entry): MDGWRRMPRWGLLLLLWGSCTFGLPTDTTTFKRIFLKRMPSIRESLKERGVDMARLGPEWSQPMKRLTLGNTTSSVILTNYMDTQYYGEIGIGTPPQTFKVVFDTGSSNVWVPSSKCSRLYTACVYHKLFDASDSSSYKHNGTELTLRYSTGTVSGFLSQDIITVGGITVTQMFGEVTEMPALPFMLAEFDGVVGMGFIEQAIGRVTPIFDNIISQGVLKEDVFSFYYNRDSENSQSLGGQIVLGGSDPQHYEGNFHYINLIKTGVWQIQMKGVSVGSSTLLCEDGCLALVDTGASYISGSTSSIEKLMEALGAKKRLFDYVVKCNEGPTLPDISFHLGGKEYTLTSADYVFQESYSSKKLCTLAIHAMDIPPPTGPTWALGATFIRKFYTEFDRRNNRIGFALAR
Outline: (§1)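 Purified recombinant human renin measured in buffer; each value is the average of at least two replicates.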

Renin [2] = target: T1, Renin; experiment: Inhibition of human recombinant renin using H-Asp-Arg-Val-Tyr-Ile-His-Pro-Phe-His-Leu-Val-Ile-His-Asn-OH as substrate assessed as formation of angiotensin1 product after 2 hrs by competive radioimmunoassay; outline: as §1
Renin [3] = target: T1, Renin; experiment: Inhibition of renin in human plasma assessed as formation of angiotensin1 product after 90 mins by competitive radioimmunoassay
Outline: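 IC50 for renin inhibition determined in the presence of human plasma; each value is the average of at least two replicates.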

Cytochrome P450 3A4 = Cytochrome P450 3A4 (Homo sapiens, UniProt P08684); experiment: Inhibition of CYP3A4 using testosterone as substrate in human liver microsome for 20 mins by HPLC analysis; type: ADME, microsomes
Sequence of Cytochrome P450 3A4 (P08684 whole entry): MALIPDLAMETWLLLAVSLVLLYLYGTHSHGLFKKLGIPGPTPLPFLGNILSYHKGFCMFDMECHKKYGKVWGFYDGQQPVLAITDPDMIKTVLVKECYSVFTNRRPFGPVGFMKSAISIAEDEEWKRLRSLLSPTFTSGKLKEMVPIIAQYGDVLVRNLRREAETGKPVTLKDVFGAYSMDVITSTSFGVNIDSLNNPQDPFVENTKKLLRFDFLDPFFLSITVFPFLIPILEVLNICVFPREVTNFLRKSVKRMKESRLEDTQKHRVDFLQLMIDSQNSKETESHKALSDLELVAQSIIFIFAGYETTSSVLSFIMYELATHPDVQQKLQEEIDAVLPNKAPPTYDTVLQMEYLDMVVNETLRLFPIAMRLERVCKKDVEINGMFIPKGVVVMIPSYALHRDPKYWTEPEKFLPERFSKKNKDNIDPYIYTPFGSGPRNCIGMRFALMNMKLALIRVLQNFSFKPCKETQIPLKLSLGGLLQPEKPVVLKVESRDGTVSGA
Outline: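 CYP3A4 inhibition measured in human liver microsomes; IC50 is the average of at least two replicates.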

[4] = AUC (0 to t) in rat at 4 mg/kg, po; type: ADME, organism-based; parameters: dose 4 mg/kg, route oral; conditions: plasma
Outline: (§2)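 Compounds were dosed as fumarate salts in separate intravenous and oral arms. Oral AUC(0–t), IV half-life, IV clearance, Vss and oral bioavailability (F) were derived from the plasma levels.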

[5] = Half life in rat at 0.8 mg/kg, iv; type: ADME, organism-based; parameters: dose 0.8 mg/kg, route intravenous; conditions: in vivo; outline: as §2
[6] = Clearance in rat at 0.8 mg/kg, iv; type: ADME, organism-based; parameters: dose 0.8 mg/kg, route intravenous; conditions: in vivo; outline: as §2
[7] = Volume of distribution at steady state in rat at 0.8 mg/kg, iv and 4 mg/kg, po; type: ADME, organism-based; conditions: in vivo, read-out: Vdss; outline: as §2
[8] = Oral bioavailability in rat at 4 mg/kg; type: ADME, organism-based; conditions: in vivo; outline: as §2
[9] = Fraction unbound in dog plasma; type: ADME, cell-free, Canis lupus familiaris
[10] = Fraction unbound in cynomolgus monkey plasma; type: ADME, cell-free, Macaca fascicularis
Salmonella typhimurium [11] = experiment: Mutagenicity against Salmonella typhimurium in the presence of S9-mix; type: toxicity, organism-based; conditions: salmonella enterica subsp. enterica serovar typhimurium
Salmonella typhimurium [12] = experiment: Mutagenicity against Salmonella typhimurium in the absence of S9-mix; type: toxicity, organism-based; conditions: salmonella enterica subsp. enterica serovar typhimurium
L5178Y [13] = experiment: Genotoxicity against TK-positive mouse L5178Y cells; type: toxicity, cell-based
L5178Y [14] = experiment: Genotoxicity against TK-negative mouse L5178Y cells; type: toxicity, cell-based
[15] = AUC (0 to t) in rat at 8.2 mg/kg, po; type: ADME, organism-based; parameters: dose 8.2 mg/kg, route oral; conditions: plasma; outline: as §2
[16] = AUC (0 to t) in cynomolgus monkey at 2 mg/kg, po; type: ADME, organism-based, Macaca fascicularis; parameters: dose 2 mg/kg, route oral; conditions: plasma; outline: as §2
[17] = Half life in rat at […], iv; type: ADME, organism-based; parameters: dose 1.5 mg/kg, route intravenous; conditions: in vivo
[18] = Half life in cynomolgus monkey at 1 mg/kg, iv; type: ADME, organism-based, Macaca fascicularis; parameters: dose 1 mg/kg, route intravenous; conditions: in vivo; outline: as §2
[19] = Clearance in rat at […], iv; type: ADME, organism-based; parameters: dose 1.5 mg/kg, route intravenous; conditions: in vivo
[20] = Clearance in cynomolgus monkey at 1 mg/kg, iv; type: ADME, organism-based, Macaca fascicularis; parameters: dose 1 mg/kg, route intravenous; conditions: in vivo; outline: as §2
[21] = Volume of distribution at steady state in rat at […], iv and 8.2 mg/kg, po; type: ADME, organism-based; conditions: in vivo, read-out: Vdss
[22] = Volume of distribution at steady state in cynomolgus monkey at 1 mg/kg, iv and 2 mg/kg, po; type: ADME, organism-based, Macaca fascicularis; conditions: in vivo, read-out: Vdss; outline: as §2
[23] = Oral bioavailability in rat at 8.2 mg/kg; type: ADME, organism-based; conditions: in vivo; outline: as §2
[24] = Oral bioavailability in cynomolgus monkey at 2 mg/kg; type: ADME, organism-based, Macaca fascicularis; conditions: in vivo; outline: as §2
[25] = Half life in rat at 1.6 mg/kg, iv; type: ADME, organism-based; parameters: dose 1.6 mg/kg, route intravenous; conditions: in vivo; outline: as §2
[26] = Clearance in rat at 1.6 mg/kg, iv; type: ADME, organism-based; parameters: dose 1.6 mg/kg, route intravenous; conditions: in vivo; outline: as §2
[27] = Volume of distribution at steady state in rat at 1.6 mg/kg, iv and 8.2 mg/kg, po; type: ADME, organism-based; conditions: in vivo, read-out: Vdss; outline: as §2

IC50 (Renin [1]): 6.2 nM
IC50 (Renin [2]): 1.7 nM
IC50 (Renin [3]): 13.1 nM
IC50 (Cytochrome P450 3A4): > 30000 nM
Structure (SMILES): CNC[C@H](CC1CCOCC1)NC(=O)N1CCC[C@@H]([C@@H](OCCNC(=O)OC)c2cccc(Cl)c2)C1

IC50 (Renin [1]): 5.5 nM
IC50 (Renin [2]): 2.7 nM
IC50 (Renin [3]): 4.5 nM
Structure (SMILES): CNC[C@H](C[C@@H]1CCCOC1)NC(=O)N1CCC[C@@H]([C@@H](OCCNC(=O)OC)c2cccc(Cl)c2)C1

IC50 (Renin [1]): 0.47 nM
IC50 (Renin [2]): 0.3 nM
IC50 (Renin [3]): 1.1 nM
fraction unbound [9]: 0.22
fraction unbound [10]: 0.29
Structure (SMILES): CN[C@H](CNC(=O)N1CCC[C@@H]([C@@H](OCCNC(=O)OC)c2cccc(Cl)c2)C1)C[C@H]1CCCOC1 [VTP-27999]
Activity (Salmonella typhimurium [11]): Non-toxic
Activity (Salmonella typhimurium [12]): Non-toxic
Activity (L5178Y [13]): Non-toxic
Activity (L5178Y [14]): Non-toxic

AUC(0-t) [15]: 167 ng·h/mL
AUC(0-t) [16]: 172 ng·h/mL
half-life [17]: 18.3 h
half-life [18]: 14 h
clearance [19]: 48 mL/min/kg
clearance [20]: 9.5 mL/min/kg
Vd [21]: 39 L/kg
Vd [22]: 5 L/kg
bioavailability [23]: 7.5%
bioavailability [24]: 5.3%
Structure (SMILES): CNC[C@H](C[C@H]1CCCOC1)NC(=O)N1CCC[C@@H]([C@@H](OCCNC(=O)OC)c2cccc(Cl)c2)C1.O=C(O)/C=C/C(=O)O

The next lines start with the compound.

Structure (SMILES): CNC[C@@H](NC(=O)N1CCC[C@@H]([C@@H](OCCNC(=O)OC)c2cccc(Cl)c2)C1)[C@@H](O)C1CCCCC1
IC50 (Renin [1]): 0.33 nM
IC50 (Renin [2]): 0.15 nM
IC50 (Renin [3]): 1.06 nM
IC50 (Cytochrome P450 3A4): 7100 nM

Structure (SMILES): CNC[C@H](CC1CCCCC1)NC(=O)N1CCC[C@@H]([C@@](O)(CCCCOC)c2cccc(Cl)c2F)C1
IC50 (Renin [1]): 0.73 nM
IC50 (Renin [3]): 9.4 nM

Structure (SMILES): COCCCC[C@@](O)(c1cccc(Cl)c1F)[C@@H]1CCCN(C(=O)NC[C@@H](N)CC2CCCCC2)C1.O=C(O)/C=C/C(=O)O
AUC(0-t) [4]: 269 ng·h/mL
half-life [5]: 51 h
clearance [6]: 47 mL/min/kg
Vd [7]: 101 L/kg
bioavailability [8]: 29.5%

Structure (SMILES): CNC[C@H](CC1CCCCC1)NC(=O)N1CCC[C@@H]([C@@](O)(CCCCOC)c2cccc(Cl)c2F)C1.O=C(O)/C=C/C(=O)O
AUC(0-t) [15]: 226 ng·h/mL
half-life [25]: 15.9 h
clearance [26]: 30 mL/min/kg
Vd [27]: 16 L/kg
bioavailability [23]: 5.5%
